The list is not random: actives were taken first. Their share in the collection is about 1.6%.
PG9 Ab binder: small molecules binding HIV-1 gp120 antibody PG9 | TR-FRET gp120-PG9 antibody binding | inhibition, % at 6.7 µM | 360,000 tested, 0.43% active; in the data active = inhibition above about 8.5%
Rev-erbA mod: modulators of human Rev-erb alpha DNA binding | P20393 | Rev-erbα–FITC-DNA binding, fluorescence polarization, 90 min | activity, % at 10 µM | 370,000 tested, 0.79% active;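 active = activity above about 14%, limit read from the data; passing the limit was not always enough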;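 also: 0% = DMSO wells with 35 nM protein and 100% = DMSO wells with 750 nM protein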
NR2E3 ag-1: activates human NR2E3 receptor | Q9Y5X4 | CHO-S Gal4-NCOR/VP16-NR2E3 two-hybrid, luciferase | inhibition of corepressor binding, % at 3.98 µM | 360,000 tested, 0.35% active;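 active = inhibition above the mean of all tested compounds plus 3 SD, cut at about 70% in these data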;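 also: 0% = DMSO with NR2E3 transfected cells and 100% = cells lacking NR2E3 construct; higher means lower luciferase signal from less NR2E3 corepressor binding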
VLA-4 inh: inhibition in a human VLA-4 binding assay | VLA-4 expressing cells, ligand binding flow cytometry | inhibition, % (about 7 µM as worked out from the volumes in the protocol) | 330,000 tested, 0.2% active | P13612; in the data active = inhibition above about 50%
Target sequence (P13612 whole entry, looked up): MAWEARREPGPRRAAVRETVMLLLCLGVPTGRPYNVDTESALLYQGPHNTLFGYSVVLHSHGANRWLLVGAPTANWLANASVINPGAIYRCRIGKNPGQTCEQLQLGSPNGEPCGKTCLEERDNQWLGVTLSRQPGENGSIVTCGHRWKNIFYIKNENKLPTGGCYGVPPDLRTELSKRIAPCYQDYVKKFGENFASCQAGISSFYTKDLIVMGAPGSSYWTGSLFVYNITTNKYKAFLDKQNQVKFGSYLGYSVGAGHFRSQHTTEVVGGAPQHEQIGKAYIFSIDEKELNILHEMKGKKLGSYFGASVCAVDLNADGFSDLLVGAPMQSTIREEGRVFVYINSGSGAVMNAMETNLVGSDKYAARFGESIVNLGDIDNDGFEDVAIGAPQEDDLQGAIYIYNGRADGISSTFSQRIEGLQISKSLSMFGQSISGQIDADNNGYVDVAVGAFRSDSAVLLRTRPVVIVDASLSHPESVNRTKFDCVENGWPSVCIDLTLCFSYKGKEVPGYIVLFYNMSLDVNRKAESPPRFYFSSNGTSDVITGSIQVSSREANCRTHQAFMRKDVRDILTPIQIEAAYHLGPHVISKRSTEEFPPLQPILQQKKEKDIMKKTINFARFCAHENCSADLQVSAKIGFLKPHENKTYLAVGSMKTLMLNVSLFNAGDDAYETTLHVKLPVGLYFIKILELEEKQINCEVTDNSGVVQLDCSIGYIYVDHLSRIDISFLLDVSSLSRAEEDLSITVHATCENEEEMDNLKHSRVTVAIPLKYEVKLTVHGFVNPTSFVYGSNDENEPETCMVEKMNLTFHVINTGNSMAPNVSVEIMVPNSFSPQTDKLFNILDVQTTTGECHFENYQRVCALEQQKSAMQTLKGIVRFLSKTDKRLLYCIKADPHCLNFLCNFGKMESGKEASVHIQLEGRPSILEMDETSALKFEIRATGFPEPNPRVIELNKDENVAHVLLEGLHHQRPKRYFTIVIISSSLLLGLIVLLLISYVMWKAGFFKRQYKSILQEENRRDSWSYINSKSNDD
NR2E3 ag-2: NR2E3 (human) agonism | Q9Y5X4 | GST-NR2E3/biotin-RetCOR TR-FRET, 1536-well | inhibition of corepressor binding, % at 4.78 µM | 320,000 tested, 0.12% active | AID 2300;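 active = percent inhibition above the cutoff of mean plus 3 SD of all tested compounds, set per screening campaign, cut at about 20% in these data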;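 also: 0% = DMSO wells and 100% = biotin wells as full block of FRET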
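Material – GST-tagged NR2E3 plus biotinylated RetCOR corepressor · Quantity – NR2E3 fusion 1.35 nM · Times – 5 h incubation at 4 °C · Medium – pH 7.5 Tris-based buffer · Technique – TR-FRET, Eu(K)-anti-GST donor, streptavidin-D2 acceptor, ex 340, em 617/671 nm · Benchmarks – high control biotin, low control 0.6% DMSO · Format – 1536-well plates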
NR2E3 ag conf: NR2E3 agonism confirmed in two-hybrid assay | CHO-S mammalian two-hybrid NR2E3-NCOR, luciferase luminescence | shares compounds with NR2E3 ag-1 | inhibition, % at 3.98 µM | 2,300 tested, 51% active;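 active = average inhibition above a cutoff equal to the mean inhibition of all tested compounds plus one SD, cut at about 70% in these data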;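 also: 0% = DMSO in NR2E3 cells and 100% = DMSO in cells lacking NR2E3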
VP16 counter: GAL4-VP16 reporter inhibition in NR2E3 agonist counterscreen | 2,300 tested, 29% active | inhibition, % at 3.98 µM | shares compounds with NR2E3 ag-1 | CHO-S GAL4-VP16 luciferase reporter, luminescence;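 active = mean inhibition above a cutoff equal to the average over all tested compounds plus one standard deviation, cut at about 70% in these data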;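 also: luciferase from a UAS reporter driven by GAL4-VP16 transactivation; 0% = DMSO with VP16-transfected cells and 100% = DMSO with cells lacking VP16; higher means less reporter light so more repression of VP16 activity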
PG9 bind confirm: confirmation of small molecules binding HIV-1 gp120 antibody PG9. inhibition, % at 6.7 µM. shares compounds with PG9 Ab binder. 1,500 tested, 90% active. TR-FRET PG9 antibody binding, biochemical. AID 651571; in the data active = inhibition above about 9%
PGV04 Ab binding: binds control antibody PGV04 in PG9 binder counter-screen; inhibition, % at 6.7 µM; TR-FRET PGV04 antibody-gp120 binding, biochemical; 1,500 tested, 95% active; shares compounds with PG9 Ab binder; AID 651604; in the data active = inhibition above about 9.5%
Rev-erbA confirm: confirmation of modulators of human Rev-erb alpha DNA binding; Rev-erb alpha FITC-DNA binding, fluorescence polarization, 90 min; shares compounds with Rev-erbA mod; 3,000 tested, 61% active; activation, % at 25 µM;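 active = activation at or above a set limit, or at least 3 SD above the negative control mean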;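 also: 0% = 35 nM protein with DMSO and 100% = 750 nM protein high control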
* = called active by the depositor; nt = no result shown.

SMILES | PG9 Ab binder | Rev-erbA mod | NR2E3 ag-1 | VLA-4 inh | NR2E3 ag-2 | PG9 bind confirm | PGV04 Ab binding | others
Nc1ccc(-c2cc3ccccc3oc2=O)cc1 | -0.6 | -0.7 | 51.5 | -8.4 | -1.4 | nt | nt | NR2E3 ag conf=58.1;VP16 counter=51.4
N#Cc1c(-c2ccccc2)cc(-c2ccccc2)nc1Br | 8.7* | 28.5* | 18.8 | 21.8 | 6.0 | 14.1* | 17.4* | Rev-erbA confirm=10.1
CCCCn1c(NC(=O)CC)c(C#N)c2nc3ccccc3nc21 | 0.1 | nt | 12.2 | -17.5 | -1.0 | nt | nt
CC(C)Nc1nc(-c2ccncc2)nc(-c2ccccc2)c1C#N | 9.1* | 40.1* | -6.6 | -0.5 | -1.3 | 43.1* | 60.8* | Rev-erbA confirm=14.1
COc1cc(CNCCc2ccc(S(N)(=O)=O)cc2)ccc1OCc1ccc(Cl)cc1 | -2.0 | -0.7 | -13.9 | 8.3 | -2.1 | nt | nt
Cc1ccc(CNC(=O)CSc2nc(C)cc(C)c2C#N)cc1 | 57.6* | 14.2 | -22.1 | -2.5 | 3.3 | 38.8* | 45.5*
COc1ccc(C2CCc3cc4c(cc3C2=NO)OCO4)cc1OC (stereo not drawn) | -1.9 | -2.0 | 67.2 | nt | nt | nt | nt | NR2E3 ag conf=39.1;VP16 counter=44.4
Cc1ccccc1N(C(=O)c1snc(C(N)=O)c1N)C(C(=O)NCc1ccccc1)c1ccc(O)cc1 (stereo not drawn) | 29.8* | 18.7* | 1.4 | -7.3 | 0.4 | 30.8* | 45.0* | Rev-erbA confirm=-5.8
OC[C@H]1OC([S-])[C@H](O)[C@@H](O)[C@@H]1O.[Au+] (stereo partly drawn) | nt | -30.2 | nt | nt | nt | nt | nt
O=S(=O)(Nc1cccc(-c2cn3cccnc3n2)c1)c1ccc(-c2ccccc2)cc1 | 1.8 | -1.9 | 57.8 | 18.2 | 3.7 | nt | nt | NR2E3 ag conf=56.2;VP16 counter=59.8
CCn1nccc1C(=O)Nc1ccc(C)c(C)c1 | nt | nt | -96.5 | 3.2 | nt | nt | nt
CCOC(=O)c1cnc2cc(-c3ccc(Br)cc3)nn2c1C | 9.4* | 17.9* | -35.1 | 1.7 | 2.3 | 6.5 | 6.9 | Rev-erbA confirm=10.2
CCCn1c(CNc2ccc(Br)cc2)nc2ccccc21 | -2.7 | -5.3 | 54.3 | 7.4 | -0.6 | nt | nt | NR2E3 ag conf=26.8;VP16 counter=21.7
CCOc1ccc(N=C(C)Nc2ccc(OCC)cc2)cc1 | nt | -3.5 | nt | nt | nt | nt | nt
COc1cccc(OCc2cc(C(=O)N3CCC(c4ccncc4)CC3)no2)c1 | 0.2 | 0.9 | 85.4* | 4.0 | 0.2 | nt | nt | NR2E3 ag conf=89.5*;VP16 counter=80.4*
Cc1ccc(S(=O)(=O)N(C)C)cc1NC(=O)C(C)N(C)Cc1sccc1C (stereo not drawn) | -2.0 | -1.6 | 60.1 | -5.4 | 0.2 | nt | nt | NR2E3 ag conf=36.8;VP16 counter=30.7
C=CCn1c(SCC(=O)Nc2ccc(-c3nc4ccc(C)cc4s3)cc2)nnc1-c1ccccc1 | 9.6* | 20.4 | -165.3 | 40.6 | -307.5 | 12.5* | 26.6*
O=C(Cc1ccccc1)NNc1ccc2ccccc2c1 | -1.2 | 2.8 | 49.7 | 14.7 | -2.4 | nt | nt | NR2E3 ag conf=52.6;VP16 counter=5.1
C[C@H](CO)N1C[C@H](C)[C@@H](CN(C)Cc2ccccc2)Oc2c(NS(=O)(=O)c3ccc(F)cc3)cccc2C1=O | 11.4* | -4.5 | -38.7 | 17.6 | nt | 30.7* | 47.2*
O=C(NCCO)[C@H](Cc1ccccc1)NC1(C(=O)NCCc2c[nH]c3ccccc23)CCCCC1 | nt | -5.8 | nt | nt | nt | nt | nt
O=S1(=O)CC2c3ccc(F)cc3CN2CN1CCc1ccccc1 (stereo not drawn) | nt | 2.6 | nt | nt | nt | nt | nt
O=C(CCCN1C(=O)S/C(=C\c2ccccc2)C1=O)NNC(=O)c1ccccc1O | -0.4 | 0.7 | 50.1 | 9.9 | 8.4 | nt | nt | NR2E3 ag conf=60.2;VP16 counter=53.2
COc1ccc(OC)c(NC(=O)CSc2nncc3ccccc23)c1 | 12.8* | 2.4 | 2.6 | -1.4 | 3.9 | 8.3 | 10.0*
Cc1cc(C(=O)CSc2nc3ccccc3c(=O)n2C)c(C)n1Cc1ccc2c(c1)OCO2 | 2.2 | 41.7* | 68.8 | 24.9 | -3.7 | nt | nt | NR2E3 ag conf=94.8*;VP16 counter=76.2*;Rev-erbA confirm=5.9
COC(=O)c1ccc(CNC(=O)COC(=O)c2ccc(N(C)C)cc2)cc1 | 26.2* | 13.0 | -12.0 | 3.6 | -4.8 | 23.8* | 39.0*
SMILES | PG9 Ab binder | Rev-erbA mod | NR2E3 ag-1 | VLA-4 inh | NR2E3 ag-2 | PG9 bind confirm | PGV04 Ab binding | others
c1ccc(CNc2nc(-c3ccccn3)nc3ccccc23)cc1 | -0.9 | 2.6 | 95.3* | 1.0 | -2.7 | nt | nt | NR2E3 ag conf=99.2*;VP16 counter=59.1
COc1cc(NC(C(=O)Nc2cccc(C(C)=O)c2)c2ccccc2)cc(OC)c1OC (stereo not drawn) | -2.7 | 4.8 | 49.0 | 11.4 | -2.2 | nt | nt | NR2E3 ag conf=-21.4;VP16 counter=0.3
O=C(CSc1nnc2ccccn12)Nc1cccc(-c2nc3ccccc3s2)c1 | 8.9* | 19.5 | -128.4 | -5.4 | 1.0 | 13.5* | 24.9*
Nc1c(C(=O)CSc2nccn2-c2ccc(Cl)cc2)c(=O)[nH]c(=O)n1C1CC1 | -2.5 | -0.1 | -0.8 | -3.8 | 2.7 | nt | nt
CCCCNS(=O)(=O)/C=C/c1cc(C)ccc1CNC(=O)OC(C)(C)C | nt | 8.8 | nt | nt | nt | nt | nt
Cc1ccc(NC(=O)CCn2cnc3ccccc3c2=O)cc1Cl | 12.8* | 9.3 | 4.1 | -0.3 | -0.4 | 18.5* | 22.8*
O=C(c1ccc(Cl)cc1)C1CCN(c2ncnc3sccc23)CC1 | nt | -3.1 | nt | nt | nt | nt | nt
S=c1[nH]cc(-c2ccc(Cl)cc2)n1Cc1ccccc1 | 16.4* | 26.2* | 1.0 | 3.7 | 1.2 | 16.6* | 21.4* | Rev-erbA confirm=12.8
CCOc1ccccc1-c1nc(C(N)=O)c2[nH]c(=O)n(-c3ccccc3)c2n1 | 19.1* | -6.1 | 11.8 | 5.2 | 1.6 | 27.7* | 58.5*
N#Cc1ccc(C(S(=O)(=O)Cc2ccccc2)S(=O)(=O)Cc2ccccc2)cc1 | -0.4 | -1.4 | 26.8 | nt | nt | nt | nt
Cc1cc(C)cc(OC(C)CCN2CCC(C(O)(c3ccccc3)c3ccccc3)CC2)c1 (stereo not drawn) | nt | 0.3 | nt | nt | nt | nt | nt
Cn1nc(C(C)(C)C)cc1C(=O)NCc1cc(F)cc2c1OCOC2 | 0.5 | -1.9 | 77.6* | 4.0 | -0.8 | nt | nt | NR2E3 ag conf=95.3*;VP16 counter=77.0*
COCCCN1C(=O)C(=O)/C(=C(/O)c2ccc(OC(C)C)cc2)C1c1cccnc1 (stereo not drawn) | 10.4* | 0.1 | -14.4 | -0.1 | 17.9 | 14.5* | 18.8*
Cc1ccnc(N2CCCC(C(=O)Nc3ccc(C)c(C)c3)C2)n1 (stereo not drawn) | 39.4* | -0.5 | -46.3 | 7.3 | 5.3 | 30.8* | 42.3*
Cc1c(Cl)cccc1NC(=O)CCNC(=O)N1CC(=O)Nc2ccccc21 | -0.3 | -2.3 | -1.7 | -95.6 | 1.1 | nt | nt
COc1ccccc1CN1C[C@@H]2C[C@@H](c3ccc(C)cc3)N3CCC[C@@]23C1=O | -1.4 | 4.4 | -9.4 | 1.5 | 4.2 | nt | nt

Source: PubChem BioAssay (several laboratories)
